Source: ChEMBL document CHEMBL1122622, “Carbocyclic analogues of xylofuranosylpurine nucleosides. Synthesis and antitumor activity” (J Med Chem, 1984)
Activity calls are given as the source filed them. No cut-off for these calls is given here.

System: Mus musculus
Experiment: Compound was tested for antileukemic activity in P388 leukemia mice when administered a dose of 100 mg/kg/day; IA means inactive
Format: functional, organism-based
How it was run: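 BDF1 male mice, eight per group, implanted ip with 10⁶ P388 leukemia cells. Drug given ip in 0.5 mL saline. Schedules varied between groups; the 100 mg/kg/day regimen was dosed qd 1-9.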

Nc1ncnc2c1ncn2[C@@H]1C[C@H](CO)[C@@H](O)[C@H]1O
Activity: inactive
